The test system of test [1] is MCF7. Briefly: Anticancer activity against human MCF7 cells assessed as inhibition of cell growth measured after 72 hrs by MTT assay. The class given is functional, cell-based. Conditions: MCF7, 72 h. In a few lines: (§1)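 Cells seeded at 3000 exponentially growing cells/well and incubated 12 h at 37 °C. Medium then replaced with fresh medium containing graded compound concentrations for 72 h; 5-FU positive control. MTT (5 mg/mL solution) added for 4 h, formazan dissolved in DMSO, absorbance read at 570 nm (reference 630 nm). Relative percentage inhibition of viable cells calculated; IC50 reported as mean ± standard deviation.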
Background: Tetrazolium assays rely on reduction of a dye to a coloured formazan, in cell work by metabolically active cells.

For test [2], the system named is HeLa. As to the kind of experiment: Anticancer activity against human HeLa cells assessed as inhibition of cell growth measured after 72 hrs by MTT assay. The class given is functional, cell-based. In outline:
as §1

Test [3] concerns MGC-803. Briefly: Anticancer activity against human MGC-803 cells assessed as inhibition of cell growth measured after 72 hrs by MTT assay. It is filed as functional, cell-based. Conditions: MGC-803, 72 h. In outline:
as §1

For test [4], the system named is Human immunodeficiency virus 1. As to the kind of experiment: Anti-HIV activity against HIV-1 3B infected in human MT4 cells assessed as protection against virus-induced cytopathicity measured after 5 days by MTT assay. The class given is functional, organism-based. As to conditions: Human immunodeficiency virus 1, 3B, MT4, 120 h. A general note: Protection from cytopathic effect is a common read-out in antiviral testing.

For the molecule `C[C@H]1O[C@@H](n2cc(F)c(N)nc2=O)[C@H](O)[C@H]1OCP(=O)(O)O`, the half-maximal inhibitory concentration (IC50) in test [1], in test [2] and in test [3] was above 16 µM each time.

With `C[C@H]1O[C@@H](n2ccc(N)nc2=O)[C@H](O)[C@H]1OCP(=O)(O)O`, the IC50 in test [1], in test [2] and in test [3] was above 16 µM in each case.

With `C[C@H]1O[C@@H](n2cnc3c(N)ncnc32)[C@H](O)[C@H]1OCP(=O)(O)O`, the IC50 in test [1], in test [2] and in test [3] was above 16 µM in each case.

For the molecule `C[C@H]1O[C@@H](n2cc(Cl)c(=O)[nH]c2=O)[C@H](O)[C@H]1OCP(=O)(O)O`, the 50% inhibitory concentration (IC50) in test [1], in test [2] and in test [3] was above 16 µM each time.

For `Cc1cn([C@@H]2O[C@H](C)[C@H](OCP(=O)(O)O)[C@H]2O)c(=O)[nH]c1=O`, the IC50 in test [1], in test [2] and in test [3] was above 16 µM throughout.

On to `Cc1cn([C@H]2C[C@@H](OCP(=O)(O)O)CO2)c(=O)[nH]c1=O`, for which, in test [4], the EC50 (usually the concentration at which the effect is half-maximal) is 6.59 µM.

Regarding `C[C@H]1O[C@@H](n2cc(F)c(=O)[nH]c2=O)[C@H](O)[C@H]1OCP(=O)(O)O`, the half-maximal inhibitory concentration (IC50) in test [1], in test [2] and in test [3] was above 16 µM each time.

With `Nc1ncnc2c1ncn2[C@H]1C[C@@H](OCP(=O)(O)O)CO1`, the EC50 in test [4] came to 2.5 µM.

As to `C[C@H]1O[C@@H](n2ccc(=O)[nH]c2=O)[C@H](O)[C@H]1OCP(=O)(O)O`, the half-inhibitory concentration (IC50) in test [1], in test [2] and in test [3] was above 16 µM each time.

These data come from ChEMBL document CHEMBL4837218, “Synthesis and in vitro antitumour activity of 4(R)-methyl-3-O-phosphonomethyl-α-l-threose nucleosides” (Eur J Med Chem, 2021).
